From ChEMBL document CHEMBL1156074, “Diazo transfer-click reaction route to new, lipophilic teicoplanin and ristocetin aglycon derivatives with high antibacterial and anti-influenza virus activity: an aggregation and receptor binding study” (J Med Chem, 2009)
Active and inactive are the calls of the source.

How the values were obtained:
[1] = test system: Bacillus subtilis; assay: Antibacterial activity against Bacillus subtilis ATCC 6633 after 18 hrs by broth microdilution method; format: functional; conditions: ATCC 6633, 18 h
[2] = test system: Staphylococcus aureus; assay: Antibacterial activity against methicillin-sensitive Staphylococcus aureus ATCC 33591 after 18 hrs by broth microdilution method; format: functional; conditions: ATCC 33591, 18 h
[3] = test system: Influenza B virus; assay: Antiviral activity against Influenza B virus (B/Hong Kong/5/72) assessed as inhibition of virus-induced cytopathic effect at highest concentration by cell-based assay; format: functional; conditions: B/Hong Kong/05/1972
How it was run: (§1)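 Virus-induced cytopathic effect is scored visually in infected cell cultures. EC50 is defined as the compound concentration producing 50% inhibition of the CPE. A compound is recorded as not active when there is no inhibition at the highest concentration tested or at a subtoxic concentration.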

[4] = test system: Staphylococcus epidermidis; assay: Antibacterial activity against Staphylococcus epidermidis after 18 hrs by broth microdilution method; format: functional
[5] = test system: Enterococcus faecalis; assay: Antibacterial activity against vancomycin-resistant and teicoplanin-sensitive Enterococcus faecalis ATCC 51299 harboring vanB gene after 18 hrs by broth microdilution method; format: functional; conditions: ATCC 51299, 18 h
[6] = test system: Influenza A virus; assay: Antiviral activity against Influenza A virus (A/Puerto Rico/8/34(H1N1)) assessed as inhibition of virus-induced cytopathic effect at highest concentration by cell-based assay; format: functional, organism-based; conditions: A/Puerto Rico/8/1934(H1N1); how it was run: as §1
[7] = test system: Influenza B virus; assay: Antiviral activity against Influenza B virus (B/Hong Kong/5/72) assessed as cell viability at subtoxic concentration by cell-based MTS assay; format: functional; conditions: B/Hong Kong/05/1972
[8] = test system: Staphylococcus aureus; assay: Antibacterial activity against methicillin-sensitive Staphylococcus aureus ATCC 29213 after 18 hrs by broth microdilution method; format: functional; conditions: ATCC 29213, 18 h
[9] = test system: H3N2 subtype; assay: Antiviral activity against Influenza A virus (A/Hong Kong/7/87(H3N2)) assessed as cell viability at subtoxic concentration by cell-based MTS assay; format: functional, organism-based; conditions: A/Hong Kong/7/1987(H3N2)
[10] = test system: Enterococcus faecalis; assay: Antibacterial activity against vancomycin and teicoplanin-resistant Enterococcus faecalis 15376 harboring vanA gene after 18 hrs by broth microdilution method; format: functional; conditions: Enterococcus faecalis, 15376, 18 h
[11] = test system: Staphylococcus epidermidis; assay: Antibacterial activity against biofilm of Staphylococcus epidermidis ATCC 35984 after 18 hrs by broth microdilution method; format: functional; conditions: RP62A
[12] = test system: Enterococcus faecalis; assay: Antibacterial activity against vancomycin and teicoplanin-sensitive Enterococcus faecalis ATCC 29212 after 18 hrs by broth microdilution method; format: functional; conditions: ATCC 29212, 18 h
[13] = test system: H3N2 subtype; assay: Antiviral activity against Influenza A virus (A/Hong Kong/7/87(H3N2)) assessed as inhibition of virus-induced cytopathic effect at highest concentration by cell-based assay; format: functional, organism-based; conditions: A/Hong Kong/7/1987(H3N2); how it was run: as §1
[14] = test system: Influenza A virus; assay: Antiviral activity against Influenza A virus (A/Puerto Rico/8/34(H1N1)) assessed as cell viability at subtoxic concentration by cell-based MTS assay; format: functional, organism-based; conditions: A/Puerto Rico/8/1934(H1N1)
[15] = test system: Staphylococcus aureus; assay: Bactericidal activity against methicillin-sensitive Staphylococcus aureus ATCC 33591 after overnight incubation; format: functional
[16] = test system: Staphylococcus aureus; assay: Bactericidal activity against methicillin-sensitive Staphylococcus aureus ATCC 29213 after overnight incubation; format: functional
[17] = test system: Enterococcus faecalis; assay: Bactericidal activity against vancomycin-resistant and teicoplanin-sensitive Enterococcus faecalis ATCC 51299 harboring vanB gene after overnight incubation; format: functional
[18] = test system: Enterococcus faecalis; assay: Bactericidal activity against vancomycin and teicoplanin-resistant Enterococcus faecalis 15376 harboring vanA gene after overnight incubation; format: functional
[19] = test system: Staphylococcus epidermidis; assay: Bactericidal activity against Staphylococcus epidermidis after overnight incubation; format: functional
[20] = test system: Enterococcus faecalis; assay: Bactericidal activity against vancomycin and teicoplanin-sensitive Enterococcus faecalis ATCC 29212 after overnight incubation; format: functional
[21] = test system: Staphylococcus epidermidis; assay: Bactericidal activity against biofilm of Staphylococcus epidermidis ATCC 35984 after overnight incubation; format: functional; conditions: RP62A
[22] = test system: Bacillus subtilis; assay: Bactericidal activity against Bacillus subtilis ATCC 6633 after overnight incubation; format: functional

COC(=O)[C@@H]1NC(=O)[C@H]2NC(=O)[C@H](NC(=O)[C@@H]3NC(=O)[C@H]4NC(=O)[C@H](NC(=O)[C@H](n5cc(COc6ccc(-c7ccccc7)cc6)nn5)c5ccc(O)c(c5)Oc5cc4cc(O)c5C)[C@H](O)c4ccc(cc4)Oc4cc3cc(c4O)Oc3ccc(cc3)[C@H]2O)c2ccc(O)c(c2)-c2c(O)cc(O)cc21
inactive: inhibition [3] | inhibition [6] | inhibition [7] | inhibition [9] | inhibition [13] | inhibition [14]
> 256 µg/mL: MIC [1] | MIC [2] | MIC [4] | MIC [5] | MIC [8] | MIC [10] | MIC [11] | MIC [12]

CCCCCCCCCCOCc1cn([C@H]2C(=O)N[C@@H]3Cc4ccc(c(Cl)c4)Oc4cc5cc(c4O)Oc4ccc(cc4Cl)[C@@H](O)[C@@H]4NC(=O)[C@H](NC(=O)[C@@H]5NC(=O)[C@@H](NC3=O)c3cc(O)cc(c3)Oc3cc2ccc3O)c2ccc(O)c(c2)-c2c(O)cc(O)cc2[C@H](C(=O)OC)NC4=O)nn1
64 µg/mL: MIC [2] | MIC [5] | MBC [19]
256 µg/mL: MBC [15] | MBC [16] | MBC [17] | MBC [18] | MBC [21] | MIC [11]
0.5 µg/mL: MIC [1] | MBC [22]
32 µg/mL: MIC [12]
inactive: inhibition [3] | inhibition [6] | inhibition [7] | inhibition [9] | inhibition [13] | inhibition [14]
16 µg/mL: MIC [4]
128 µg/mL: MIC [8] | MBC [20] | MIC [10]

CN[C@H](CC(C)C)C(=O)N[C@H]1C(=O)N[C@@H](CC(N)=O)C(=O)N[C@H]2C(=O)N[C@H]3C(=O)N[C@H](C(=O)N[C@H](C(=O)O)c4cc(O)cc(O)c4-c4cc3ccc4O)[C@H](O)c3ccc(c(Cl)c3)Oc3cc2cc(c3O[C@@H]2O[C@H](CO)[C@@H](O)[C@H](O)[C@H]2O[C@H]2C[C@](C)(N)[C@H](O)[C@H](C)O2)Oc2ccc(cc2Cl)[C@H]1O [VANCOMYCIN]
1 µg/mL: MIC [1]
4 µg/mL: MBC [15] | MBC [16] | MBC [19] | MBC [21] | MBC [22]
> 256 µg/mL: MIC [10]
16 µg/mL: MIC [5] | MBC [17] | MBC [20]

COC(=O)[C@H]1NC(=O)[C@H]2NC(=O)[C@H](NC(=O)[C@@H]3NC(=O)[C@H]4NC(=O)[C@H](NC(=O)[C@H](N=[N+]=[N-])c5ccc(O)c(c5)Oc5cc4cc(O)c5C)[C@H](O)c4ccc(cc4)Oc4cc3cc(c4O)Oc3ccc(cc3)[C@H]2O)c2ccc(O)c(c2)-c2c(O)cc(O)cc21
128 µg/mL: MIC [5]
> 256 µg/mL: MIC [10]
64 µg/mL: MBC [17]
16 µg/mL: MIC [4] | MBC [19] | MIC [11] | MIC [12]
2 µg/mL: MIC [2] | MBC [16] | MIC [8]
8 µg/mL: MBC [20] | MBC [21]
4 µg/mL: MIC [1]
1 µg/mL: MBC [15] | MBC [22]

CC(=O)N[C@H]1[C@H](O[C@@H]2c3ccc(c(Cl)c3)Oc3cc4cc(c3O)Oc3ccc(cc3Cl)C[C@H]3NC(=O)[C@H](N=[N+]=[N-])c5ccc(O)c(c5)Oc5cc(O)cc(c5)[C@H](NC3=O)C(=O)N[C@H]4C(=O)N[C@H]3C(=O)N[C@@H]2C(=O)N[C@@H](C(=O)O)c2cc(O)cc(O)c2-c2cc3ccc2O)O[C@H](CO)[C@@H](O)[C@@H]1O
> 256 µg/mL: MIC [10]
8 µg/mL: MBC [16] | MIC [8]
64 µg/mL: MIC [1] | MIC [5]
32 µg/mL: MBC [17] | MBC [20] | MIC [12] | MBC [22]
inactive: inhibition [3] | inhibition [6] | inhibition [7] | inhibition [9] | inhibition [13] | inhibition [14]
2 µg/mL: MBC [15]
4 µg/mL: MIC [2] | MIC [4] | MBC [19]
16 µg/mL: MBC [21] | MIC [11]

COC(=O)[C@@H]1NC(=O)[C@H]2NC(=O)[C@H](NC(=O)[C@@H]3NC(=O)[C@H]4NC(=O)[C@@H](Cc5ccc(c(Cl)c5)Oc5cc3cc(c5O)Oc3ccc(cc3Cl)[C@H]2O[C@@H]2O[C@H](CO)[C@@H](O)[C@H](O)[C@H]2NC(C)=O)NC(=O)[C@H](N=[N+]=[N-])c2ccc(O)c(c2)Oc2cc(O)cc4c2)c2ccc(O)c(c2)-c2c(O)cc(O)cc21
256 µg/mL: MBC [17] | MBC [18] | MBC [20]
16 µg/mL: MIC [5] | MIC [10] | MIC [12]
8 µg/mL: MIC [1] | MBC [15] | MBC [16] | MBC [21] | MIC [11] | MBC [22]
4 µg/mL: MIC [2] | MIC [4] | MIC [8] | MBC [19]
inactive: inhibition [3] | inhibition [6] | inhibition [7] | inhibition [9] | inhibition [13] | inhibition [14]

CC(=O)N[C@H]1[C@H](O[C@@H]2c3ccc(c(Cl)c3)Oc3cc4cc(c3O)Oc3ccc(cc3Cl)C[C@H]3NC(=O)[C@H](n5cc(COc6ccc(-c7ccccc7)cc6)nn5)c5ccc(O)c(c5)Oc5cc(O)cc(c5)[C@H](NC3=O)C(=O)N[C@H]4C(=O)N[C@H]3C(=O)N[C@@H]2C(=O)N[C@@H](C(=O)O)c2cc(O)cc(O)c2-c2cc3ccc2O)O[C@H](CO)[C@@H](O)[C@@H]1O
0.5 µg/mL: MIC [1] | MIC [2] | MIC [4] | MIC [5] | MIC [8] | MIC [10] | MIC [11] | MIC [12]
0.25 µg/mL: MBC [15] | MBC [16] | MBC [17] | MBC [18] | MBC [20] | MBC [22]

CCCCCCCCCCOCc1cn([C@H]2C(=O)N[C@@H]3Cc4ccc(c(Cl)c4)Oc4cc5cc(c4O)Oc4ccc(cc4Cl)[C@@H](O[C@@H]4O[C@H](CO)[C@@H](O)[C@H](O)[C@H]4NC(C)=O)[C@@H]4NC(=O)[C@H](NC(=O)[C@@H]5NC(=O)[C@@H](NC3=O)c3cc(O)cc(c3)Oc3cc2ccc3O)c2ccc(O)c(c2)-c2c(O)cc(O)cc2[C@H](C(=O)O)NC4=O)nn1
inactive: inhibition [3] | inhibition [6] | inhibition [7] | inhibition [9] | inhibition [13] | inhibition [14]
0.25 µg/mL: MBC [15] | MBC [16] | MBC [17] | MBC [18] | MBC [20] | MBC [21] | MBC [22]
2 µg/mL: MIC [1]
0.5 µg/mL: MIC [2] | MIC [4] | MIC [5] | MIC [8] | MBC [19] | MIC [10] | MIC [11] | MIC [12]
